Assay results published in ChEMBL document CHEMBL3627647, “Antibacterial properties of 3-(phenylsulfonyl)-2-pyrazinecarbonitrile” (Bioorg Med Chem Lett, 2015).
Values after ≈ are worked out from the molar mass of the structure shown. Active and inactive are the calls of the source. The calls are words filed in the database; no cut-off is given here. Peptide text beside a SMILES is read from it. * marks the point of attachment. βNA = c1ccc2cc(N*)ccc2c1

What was measured:
[1] = system: Staphylococcus aureus; assay: Antibacterial activity against methicillin-resistant Staphylococcus aureus MW2 infected in young adult stage of Caenorhabditis elegans glp-4(bn2);sek-1 (km4) assessed as prolongation of survival at 0.78 to 25 ug/ml after 5 days by Sytox Orange staining-based bright field microscopic analysis relative to control; format: functional
Outline: (§1)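 Young adult C. elegans glp-4(bn2);sek-1(km4) co-inoculated in 384-well plates with MRSA MW2 and 2-fold serial dilutions (0.78–100 µg/mL). DMSO ≤1%; 1% DMSO was the negative control and vancomycin the positive control. Dead worms were stained with Sytox Orange and imaged with brightfield. Survival = fraction of worm area not fluorescent.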

[2] = system: Staphylococcus aureus; assay: Antibacterial activity against methicillin-resistant Staphylococcus aureus MW2 infected in young adult stage of Caenorhabditis elegans glp-4(bn2);sek-1 (km4) assessed as prolongation of survival at 100 ug/ml after 5 days by Sytox Orange staining-based bright field microscopic analysis relative to control; format: functional; conditions: MW2, 120 h; outline: as §1
[3] = system: Staphylococcus aureus; assay: Antibacterial activity against methicillin-resistant Staphylococcus aureus MW2 infected in young adult stage of Caenorhabditis elegans glp-4(bn2);sek-1 (km4) assessed as prolongation of survival at 50 ug/ml after 5 days by Sytox Orange staining-based bright field microscopic analysis relative to control; format: functional; conditions: MW2, 120 h; outline: as §1
[4] = system: Enterococcus faecium; assay: Antibacterial activity against Enterococcus faecium E007 after overnight incubation by broth microdilution method; format: functional
[5] = system: HEK293; assay: Toxicity in HEK293 cells assessed as mortality rate at 4 ug/ml after 24 hrs by WST-1 assay relative to control; format: cell-based; conditions: human, hek293, 24 h
Outline: (§2)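 HEK-293 cells treated with serial dilutions (1–64 µg/mL); rotenone as positive control. Viability read spectrophotometrically from conversion of WST-1 to formazan.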

[6] = system: Enterobacter sp.; assay: Ratio of MIC for Enterobacter sp. KCTC 2625 in absence of 64 ug/ml efflux pump inhibitor PAbetaN to MIC for Enterobacter sp. KCTC 2625 in presence of 64 ug/ml efflux pump inhibitor PAbetaN; format: functional
[7] = Toxicity in HEK293 cells assessed as cell survival rate at 64 ug/ml after 24 hrs by WST-1 assay relative to control; format: cell-based; conditions: human, read-out: Survival; outline: as §2
[8] = system: Klebsiella pneumoniae; assay: Antibacterial activity against Klebsiella pneumoniae ATCC 77326 after overnight incubation by broth microdilution method; format: functional
[9] = system: Staphylococcus aureus; assay: Ratio of MBC to MIC for methicillin-resistant Staphylococcus aureus MW2; format: functional
[10] = system: Enterobacter sp.; assay: Antibacterial activity against Enterobacter sp. KCTC 2625 after overnight incubation by broth microdilution method; format: functional
[11] = system: Klebsiella pneumoniae; assay: Antibacterial activity against Klebsiella pneumoniae ATCC 77326 after overnight incubation by broth microdilution method in presence of 64 ug/ml efflux pump inhibitor PAbetaN; format: functional
[12] = system: Pseudomonas aeruginosa; assay: Ratio of MIC for Pseudomonas aeruginosa PA14 in absence of 64 ug/ml efflux pump inhibitor PAbetaN to MIC for Pseudomonas aeruginosa PA14 in presence of 64 ug/ml efflux pump inhibitor PAbetaN; format: functional
[13] = system: Staphylococcus aureus; assay: Bactericidal activity against methicillin-resistant Staphylococcus aureus MW2 after overnight incubation; format: functional
[14] = system: Pseudomonas aeruginosa; assay: Antibacterial activity against Pseudomonas aeruginosa PA14 after overnight incubation by broth microdilution method; format: functional
[15] = system: Staphylococcus aureus; assay: Bactericidal activity against methicillin-resistant Staphylococcus aureus MW2 at 40 ug/ml measured for 4 hrs by time-kill assay; format: functional
[16] = system: Acinetobacter baumannii; assay: Ratio of MIC for Acinetobacter baumannii ATCC 17978 in absence of 64 ug/ml efflux pump inhibitor PAbetaN to MIC for Acinetobacter baumannii ATCC 17978 in presence of 64 ug/ml efflux pump inhibitor PAbetaN; format: functional
[17] = Toxicity in HEK293 cells assessed as cell survival rate up to 2 ug/ml after 24 hrs by WST-1 assay relative to control; format: cell-based; conditions: human, read-out: Survival; outline: as §2
[18] = system: Klebsiella pneumoniae; assay: Antibacterial activity against Klebsiella pneumoniae ATCC 77326 after overnight incubation by microplate checkerbroad assay in presence of polymyxin B; format: functional
Outline: (§3)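 Microplate checkerboard: PSPC at final 1–64 µg/mL crossed with polymyxin B at final 0.063–64 µg/mL; minimum growth-inhibiting concentrations alone and in combination determined and used to calculate FIC index.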

[19] = system: Acinetobacter baumannii; assay: Antibacterial activity against Acinetobacter baumannii ATCC 17978 after overnight incubation by microplate checkerbroad assay in presence of polymyxin B; format: functional; outline: as §3
[20] = system: Acinetobacter baumannii; assay: Antibacterial activity against Acinetobacter baumannii ATCC 17978 after overnight incubation by broth microdilution method; format: functional
[21] = system: Enterobacter sp.; assay: Antibacterial activity against Enterobacter sp. KCTC 2625 after overnight incubation by broth microdilution method in presence of 64 ug/ml efflux pump inhibitor PAbetaN; format: functional
[22] = system: Staphylococcus aureus; assay: Ratio of MIC for methicillin-resistant Staphylococcus aureus MW2 to MEC for methicillin-resistant Staphylococcus aureus MW2 infected in young adult stage of Caenorhabditis elegans glp-4(bn2);sek-1 (km4); format: functional
Outline: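 The MW2 MIC was measured in Müller-Hinton broth. For the MEC, young adult glp-4(bn2);sek-1(km4) worms were co-inoculated with MW2 in 384-well plates with 2-fold dilutions (0.78–100 µg/mL), with DMSO at or below 1%. Dead worms were stained with Sytox Orange. Survival was taken as […] per well.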

[23] = system: Caenorhabditis elegans; assay: Toxicity in Caenorhabditis elegans glp-4(bn2);sek-1 (km4) after 5 days by Sytox Orange staining-based bright field microscopic analysis; format: organism-based; conditions: in vivo, 120 h
Outline: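 Young adult C. elegans glp-4(bn2);sek-1(km4) co-inoculated in 384-well plates with MRSA strain MW2 and 2-fold serial dilutions (0.78–100 µg/mL), DMSO ≤1%; dead worms stained with Sytox Orange, survival from fluorescent worm area relative to total worm area.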

[24] = system: Klebsiella pneumoniae; assay: Ratio of MIC for Klebsiella pneumoniae ATCC 77326 in absence of 64 ug/ml efflux pump inhibitor PAbetaN to MIC for Klebsiella pneumoniae ATCC 77326 in presence of 64 ug/ml efflux pump inhibitor PAbetaN; format: functional
[25] = system: Acinetobacter baumannii; assay: Antibacterial activity against Acinetobacter baumannii ATCC 17978 after overnight incubation by broth microdilution method in presence of 64 ug/ml efflux pump inhibitor PAbetaN; format: functional
[26] = Hemolytic activity in sheep erythrocytes at 0.063 to 64 ug/ml after 1 hr; format: ADME, cell-based, Ovis aries; conditions: erythrocyte
Outline: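 Sheep red blood cells exposed 1 hour to serial dilutions (0.063–64 µg/ml); Triton X-100 at 0.001–1% as positive control; hemolysis scored visually and confirmed by absorbance at 540 nm.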

[27] = system: HEK293; assay: Toxicity in HEK293 cells assessed as decrease in cell survival rate after 24 hrs by WST-1 assay; format: cell-based; conditions: human, hek293, 24 h
Outline: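 HEK-293 cells treated with serial dilutions over 1–64 µg/mL; rotenone as positive control; viability read spectrophotometrically from WST-1 conversion to formazan by viable cells.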

[28] = system: Staphylococcus aureus; assay: Antibacterial activity against methicillin-resistant Staphylococcus aureus MW2 infected in young adult stage of Caenorhabditis elegans glp-4(bn2);sek-1 (km4) assessed as prolongation of survival after 5 days by Sytox Orange staining-based bright field microscopic analysis; format: functional; conditions: MW2, 120 h, read-out: MEC; outline: as §1
[29] = system: Staphylococcus aureus; assay: Antibacterial activity against methicillin-resistant Staphylococcus aureus MW2 after overnight incubation by broth microdilution method; format: functional
Outline: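 Broth microdilution MIC against MRSA MW2 in Müller-Hinton broth.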

[30] = system: Pseudomonas aeruginosa; assay: Antibacterial activity against Pseudomonas aeruginosa PA14 after overnight incubation by broth microdilution method in presence of 64 ug/ml efflux pump inhibitor PAbetaN; format: functional
[31] = system: Acinetobacter baumannii; assay: Antibacterial activity against Acinetobacter baumannii ATCC 17978 assessed as growth inhibition at 64 ug/ml after overnight incubation by broth microdilution method; format: functional, organism-based
[32] = system: Pseudomonas aeruginosa; assay: Antibacterial activity against Pseudomonas aeruginosa PA14 assessed as growth inhibition at 64 ug/ml after overnight incubation by broth microdilution method; format: functional, organism-based
[33] = system: Enterobacter sp.; assay: Antibacterial activity against Enterobacter sp. KCTC 2625 assessed as growth inhibition at 64 ug/ml after overnight incubation by broth microdilution method; format: functional, organism-based
[34] = system: Klebsiella pneumoniae; assay: Antibacterial activity against Klebsiella pneumoniae ATCC 77326 assessed as growth inhibition at 64 ug/ml after overnight incubation by broth microdilution method; format: functional, organism-based
[35] = system: Klebsiella pneumoniae; assay: Antibacterial activity against Klebsiella pneumoniae ATCC 77326 after overnight incubation by microplate checkerbroad assay in presence of PSPC; format: functional, organism-based; outline: as §3
[36] = system: Acinetobacter baumannii; assay: Antibacterial activity against Acinetobacter baumannii ATCC 17978 after overnight incubation by microplate checkerbroad assay in presence of PSPC; format: functional, organism-based
Outline: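 Checkerboard microplate growth inhibition. PSPC at final 1–64 µg/mL combined with polymyxin B at final 0.063–64 µg/mL. The lowest concentrations inhibiting growth alone and in combination were used to calculate the FIC index.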

CN[C@H](CC(C)C)C(=O)N[C@H]1C(=O)N[C@@H](CC(N)=O)C(=O)N[C@H]2C(=O)N[C@H]3C(=O)N[C@H](C(=O)N[C@H](C(=O)O)c4cc(O)cc(O)c4-c4cc3ccc4O)[C@H](O)c3ccc(c(Cl)c3)Oc3cc2cc(c3O[C@@H]2O[C@H](CO)[C@@H](O)[C@H](O)[C@H]2O[C@H]2C[C@](C)(N)[C@H](O)[C@H](C)O2)Oc2ccc(cc2Cl)[C@H]1O [VANCOMYCIN]
Survival [1]: >90% | survival at 100 µg/mL [2]: > 97% | survival at 50 µg/mL [3]: > 97% | MIC [4]: 4 µg/mL (≈ 2.76 µM)

N#Cc1nccnc1S(=O)(=O)c1ccccc1
Survival [1]: >90% | mortality [5]: 69% | Ratio [6]: >8 | viability at 24 h, 64 ug/ml [7]: 8.5% | survival at 100 µg/mL [2]: 16% | survival at 50 µg/mL [3]: 46% | MIC [8]: 64 µg/mL (≈ 261 µM) | Ratio [9]: 4 | MIC [10]: > 64 µg/mL | MIC [11]: 8 µg/mL | Ratio [12]: >4 | MBC [13]: 16 µg/mL (≈ 65.2 µM) | MIC [14]: > 64 µg/mL | Activity [15]: 100% | Ratio [16]: 8 | viability at 24 h [17]: 90% | MIC [4]: 8 µg/mL (≈ 32.6 µM) | fractional inhibitory concentration index (FICI) [18]: 0.141 | MIC ([18]; Klebsiella pneumoniae, ATCC 77326): 1 µg/mL | fractional inhibitory concentration index (FICI) [19]: 0.375 | MIC ([19]; Acinetobacter baumannii, ATCC 17978): 4 µg/mL | MIC [20]: 32 µg/mL (≈ 130 µM) | MIC [21]: 8 µg/mL | Ratio [22]: >=5 | Activity [23]: Dose-dependent effect | Ratio [24]: 8 | MIC [25]: 4 µg/mL | Activity [26]: Non-toxic | Activity [27]: Dose-dependent effect | minimal effective concentration [28]: ≤ 0.78 µg/mL | MIC [29]: 4 µg/mL (≈ 16.3 µM) | MIC [30]: 16 µg/mL

N=C(N)NCCC[C@H](NC(=O)[C@@H](N)Cc1ccccc1)C(=O)Nc1ccc2ccccc2c1 (H-Phe-Arg-βNA)
growth inhibition (GI) [31]: inactive | growth inhibition (GI) [32]: inactive | growth inhibition (GI) [33]: inactive | growth inhibition (GI) [34]: inactive

N#Cc1nccnc1Sc1ccccc1
MIC [8]: > 64 µg/mL | MIC [10]: > 64 µg/mL | MIC [14]: > 64 µg/mL | MIC [4]: > 64 µg/mL | MIC [20]: > 64 µg/mL | MIC [29]: > 64 µg/mL

N#Cc1nccnc1[S+]([O-])c1ccccc1 (stereo not drawn)
MIC [8]: 64 µg/mL (≈ 279 µM) | MIC [10]: > 64 µg/mL | MIC [14]: > 64 µg/mL | MIC [4]: 8 µg/mL (≈ 34.9 µM) | MIC [20]: 32 µg/mL (≈ 140 µM) | MIC [29]: 4 µg/mL (≈ 17.4 µM)

POLYMYXIN B
MIC [8]: 16 µg/mL | MIC [10]: 32 µg/mL | MIC [14]: 2 µg/mL | MIC [35]: 2 µg/mL | MIC [20]: 0.5 µg/mL | MIC [36]: 0.125 µg/mL
